Target: T1, Serotonin 3 (5-HT3) receptor (Rattus norvegicus, UniProt P35563+Q9JJ16)
T1 sequence (P35563 whole entry): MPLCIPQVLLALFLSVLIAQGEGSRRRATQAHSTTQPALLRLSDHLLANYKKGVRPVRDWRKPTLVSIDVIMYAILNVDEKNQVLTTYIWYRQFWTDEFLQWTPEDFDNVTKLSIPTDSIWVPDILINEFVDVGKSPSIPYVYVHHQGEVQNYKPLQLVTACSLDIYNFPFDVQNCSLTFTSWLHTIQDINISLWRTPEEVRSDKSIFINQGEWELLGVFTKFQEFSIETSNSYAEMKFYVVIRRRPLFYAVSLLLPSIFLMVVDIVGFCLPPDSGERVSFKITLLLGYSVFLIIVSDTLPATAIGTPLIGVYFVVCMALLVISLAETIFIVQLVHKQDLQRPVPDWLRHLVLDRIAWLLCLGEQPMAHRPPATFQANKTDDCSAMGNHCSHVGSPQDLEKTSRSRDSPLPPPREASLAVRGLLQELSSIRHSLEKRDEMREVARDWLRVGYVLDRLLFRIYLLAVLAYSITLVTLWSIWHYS
T1 sequence (Q9JJ16 whole entry): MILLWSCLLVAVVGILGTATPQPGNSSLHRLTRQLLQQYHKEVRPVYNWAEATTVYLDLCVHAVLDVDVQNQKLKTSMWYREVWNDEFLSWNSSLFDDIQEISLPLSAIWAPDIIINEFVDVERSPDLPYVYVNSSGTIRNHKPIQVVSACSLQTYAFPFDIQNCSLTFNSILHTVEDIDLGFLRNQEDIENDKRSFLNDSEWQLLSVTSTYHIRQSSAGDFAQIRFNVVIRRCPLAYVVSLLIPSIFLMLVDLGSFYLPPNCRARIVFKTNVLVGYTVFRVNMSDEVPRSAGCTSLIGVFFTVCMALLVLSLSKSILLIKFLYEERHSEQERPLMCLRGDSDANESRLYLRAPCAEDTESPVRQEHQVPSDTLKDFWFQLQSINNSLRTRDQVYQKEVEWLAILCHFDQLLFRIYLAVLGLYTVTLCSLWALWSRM
Test: Displacement of [3H]-Q-ICS 205-930 binding to 5-hydroxytryptamine 3 receptor recognition sites in rat brain membranes.
Assay type: cell membranes
Outline: (§1)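 Rat cortical membranes from male Sprague-Dawley rats (250-300 g): sucrose homogenization, differential centrifugation, washed in 2.5 mM Hepes, made fresh on the day. About 400 µg protein incubated on ice (4 °C, 15 min) with 0.5-0.7 nM [3H]Q-ICS 205-930 in 10 mM Hepes pH 7.1 containing pargyline and ascorbate. Nonspecific binding defined with 10 µM MDL 72222.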
`Cn1cc(-c2noc(C34CCN(CC3)CC4)n2)c2ccccc21` gave an IC50 of 4.27 nM.
Work on `Oc1ccccc1-c1noc(C2CN3CCC2CC3)n1` (centres undefined) yielded an IC50 of 41.7 nM.
For `CN1CCC(c2nc(-c3cn(C)c4ccccc34)no2)CC1`, the IC50 was 13.2 nM.
Compound `Cn1cc(-c2noc(C3CC[N+](C)(C)CC3)n2)c2ccccc21` has an IC50 of 35.5 nM.
Work on `Cc1ccc2c(c1)c(-c1noc(C3CN4CCC3CC4)n1)cn2C` (centres undefined) yielded an IC50 of 331 nM.
In the case of `Cn1cc(-c2noc(CCN)n2)c2ccccc21`, the IC50 is reported as 67.6 nM.
In the case of `c1ccc2[nH]c(-c3noc(C4CN5CCC4CC5)n3)cc2c1` (centres undefined), the IC50 is reported as 692 nM.
For `Cn1cc(-c2noc(C3CCC[N+](C)(C)C3)n2)c2ccccc21` (centres undefined), the IC50 was 34.7 nM.
`c1ccc2c(-c3noc(C4CN5CCC4CC5)n3)cccc2c1` (centres undefined) showed an IC50 of 63.1 nM.
In the case of `CNCc1nc(-c2cn(C)c3ccccc23)no1`, the IC50 is reported as 1000 nM.
Compound `CN(C)Cc1nc(-c2cn(C)c3ccccc23)no1` has an IC50 of 166 nM.
With `Cn1cc(-c2noc(C3CN4CCC3CC4)n2)c2cc(F)ccc21` (centres undefined) the IC50 was 45.7 nM.
Work on `Cn1cc(-c2noc(C3CN4CCC3CC4)n2)c2ccccc21` (centres undefined) yielded an IC50 of 1.38 nM.
For `C=CCn1cc(-c2noc(C3CN4CCC3CC4)n2)c2ccccc21` (centres undefined), the IC50 was 21.9 nM.
With `CN(C)CCCc1nc(-c2cn(C)c3ccccc23)no1` the IC50 was 191 nM.
In the case of `Cc1cccc2c(-c3noc(C4CN5CCC4CC5)n3)cn(C)c12` (centres undefined), the IC50 is reported as 95.5 nM.
With `c1ccc2c(-c3noc(C4CN5CCC4CC5)n3)[nH]nc2c1` (centres undefined) the IC50 was 17.8 nM.
`Cn1cc(-c2nc(C3CN4CCC3CC4)no2)c2ccccc21` (centres undefined) showed an IC50 of 29.5 nM.
`CN1CCC=C(c2csc(-c3cn(C)c4ccccc34)n2)C1` gave an IC50 of 5890 nM.
Work on `Cn1c(-c2noc(C3CN4CCC3CC4)n2)cc2ccccc21` (centres undefined) yielded an IC50 of 676 nM.
Compound `Cn1cc(-c2noc(C[N+](C)(C)C)n2)c2ccccc21` has an IC50 of 0.708 nM.
For `Cn1cc(-c2noc(CN)n2)c2ccccc21`, the IC50 was 282 nM.
Compound `Cn1cc(-c2noc(C3=CCCNC3)n2)c2ccccc21` has an IC50 of 468 nM.
For `CN1C2CCC1CC(c1nc(-c3cn(C)c4ccccc34)no1)C2` (centres undefined), the IC50 was 191 nM.
In the case of `Cn1cc(-c2noc(CCN3CCCCC3)n2)c2ccccc21`, the IC50 is reported as 372 nM.
For `Cn1cc(-c2noc(C3CC4CCN3CC4)n2)c2ccccc21` (centres undefined), the IC50 was 129 nM.
For `CN1CCCC(c2nc(-c3cn(C)c4ccccc34)no2)C1` (centres undefined), the IC50 was 12.9 nM.
`c1ccc2ncc(-c3noc(C4CN5CCC4CC5)n3)cc2c1` (centres undefined) gave an IC50 of 1510 nM.
Compound `Oc1ccc(-c2noc(C3CN4CCC3CC4)n2)cc1` (centres undefined) has an IC50 of 148 nM.
Work on `c1ccc2cc(-c3noc(C4CN5CCC4CC5)n3)ccc2c1` (centres undefined) yielded an IC50 of 1480 nM.
`Cn1cc(-c2noc(CC3CN4CCC3CC4)n2)c2ccccc21` (centres undefined) showed an IC50 of 55 nM.
For `c1ccc(-c2noc(C3CN4CCC3CC4)n2)cc1` (centres undefined), the IC50 was 200 nM.
Work on `CN1CC=C(c2nnc(-c3cn(C)c4ccccc34)o2)CC1` yielded an IC50 of 501 nM.
Work on `CNCCc1nc(-c2cn(C)c3ccccc23)no1` yielded an IC50 of 85.1 nM.
Compound `COc1cccc(-c2noc(C3CN4CCC3CC4)n2)c1` (centres undefined) has an IC50 of 12.6 nM.
With `c1cncc(-c2noc(C3CN4CCC3CC4)n2)c1` (centres undefined) the IC50 was 2950 nM.
For `c1ccc2c(-c3noc(C4CN5CCC4CC5)n3)c[nH]c2c1` (centres undefined), the IC50 was 2.69 nM.
`COc1ccccc1-c1noc(C2CN3CCC2CC3)n1` (centres undefined) gave an IC50 of 155 nM.
For `COc1ccc(-c2noc(C3CN4CCC3CC4)n2)cc1` (centres undefined), the IC50 was 1580 nM.
With `CN(C)CCc1nc(-c2cn(C)c3ccccc23)no1` the IC50 was 13.8 nM.
`CN1CCC=C(c2nc(-c3cn(C)c4ccccc34)no2)C1` gave an IC50 of 209 nM.
Work on `Oc1cccc(-c2noc(C3CN4CCC3CC4)n2)c1` (centres undefined) yielded an IC50 of 81.3 nM.
In the case of `Cn1cc(-c2noc(C3CC4CCC3NC4)n2)c2ccccc21` (stereo in doubt; 12s), the IC50 is reported as 89.1 nM.
`Cn1cc(-c2noc(C3CC4CCC3NC4)n2)c2ccccc21` (stereo in doubt; 12t) showed an IC50 of 13.2 nM.
For `Cn1cc(-c2noc(C3CN4CCC3C4)n2)c2ccccc21` (stereo in doubt; 12u), the IC50 was 7.59 nM.
`Cn1cc(-c2noc(C3CN4CCC3C4)n2)c2ccccc21` (stereo in doubt; 12v) gave an IC50 of 1.05 nM.
Work on `CN1CC2CCC1C(c1nc(-c3cn(C)c4ccccc34)no1)C2` (stereo in doubt; 12y) yielded an IC50 of 224 nM.
For `CN1CC2CCC1C(c1nc(-c3cn(C)c4ccccc34)no1)C2` (stereo in doubt; 12z), the IC50 was 85.1 nM.
With `Cn1cc(-c2nsc(C3CC4CCN3C4)n2)c2ccccc21` (stereo in doubt; 26) the IC50 was 14.1 nM.
Compound `Cn1cc(-c2nsc(C3CC4CCN3C4)n2)c2ccccc21` (stereo in doubt; 27) has an IC50 of 20.4 nM.

Tested on: not listed separately
Test: pKa value of the compound
Assay type: physicochemical
Work on `CN1CCC=C(c2nc(-c3cn(C)c4ccccc34)no2)C1` yielded a pKa of 7.2.

Tested on: not listed separately
Test: pKa value of the compound.
Assay type: physicochemical
`CNCc1nc(-c2cn(C)c3ccccc23)no1` gave a pKa of 6.5.
Work on `CN(C)Cc1nc(-c2cn(C)c3ccccc23)no1` yielded a pKa of 5.6.
Work on `Cn1cc(-c2noc(CN)n2)c2ccccc21` yielded a pKa of 6.4.
With `Cn1cc(-c2noc(C3=CCCNC3)n2)c2ccccc21` the pKa was 7.9.
`CNCCc1nc(-c2cn(C)c3ccccc23)no1` showed a pKa of 8.8.
For `CN(C)CCc1nc(-c2cn(C)c3ccccc23)no1`, the pKa was 7.7.

Target: T1, Serotonin 3 (5-HT3) receptor
Test: Compound was evaluated for the displacement of [3H]-Q-ICS 205-930 binding to 5-hydroxytryptamine 3 receptor in rat brain membranes
Assay type: cell membranes
Outline: as §1
`Cc1[nH]c2ccc(O)cc2c1CCN` gave an IC50 of 646 nM.
For `CN1[C@@H]2CC[C@H]1C[C@@H](OC(=O)c1cc(Cl)cc(Cl)c1)C2` [BEMESETRON], the IC50 was 21.9 nM.
